# Assay outcomes: PubChem BioAssay, Broad Institute
# The list is not random: actives were taken first. Their share in the collection is about 5.9%.
# KDM4C inh: inhibitors of GASC-1 (KDM4C) histone demethylase, primary screen, biochemical, single concentration HTS; Lysine-specific demethylase 4C (Homo sapiens), Q9H3R0; GST-KDM4C 2-372, H3K9me3 peptide, LANCE TR-FRET; inhibition, % at 12.5 µM; 96,000 compounds, 0.15% hits; AID 720574, 2013;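 active = mean replicate inhibition above about 25%, with at least 55% of replicates also reaching it, limit read from the data, passing the limit was not always enough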
# Target sequence (Q9H3R0 2-372 limits assumed): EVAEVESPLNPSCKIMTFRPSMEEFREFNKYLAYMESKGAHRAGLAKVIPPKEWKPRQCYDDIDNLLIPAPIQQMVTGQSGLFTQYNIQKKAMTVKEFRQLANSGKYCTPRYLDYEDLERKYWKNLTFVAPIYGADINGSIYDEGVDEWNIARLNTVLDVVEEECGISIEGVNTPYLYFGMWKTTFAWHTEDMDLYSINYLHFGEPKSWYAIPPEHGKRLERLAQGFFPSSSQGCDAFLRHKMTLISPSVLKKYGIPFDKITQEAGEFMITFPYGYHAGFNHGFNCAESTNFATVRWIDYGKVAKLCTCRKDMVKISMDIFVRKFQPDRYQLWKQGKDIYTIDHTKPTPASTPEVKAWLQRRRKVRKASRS
#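 Material: GST-tagged GASC-1 (JMJD2C) catalytic fragment, aa 2-372. Input: enzyme final amount 10 nM. Medium: HEPES buffer, pH 7.5, plus ascorbate. Reagent: H3K9me3 peptide substrate, Fe(II), 2-oxoglutarate. Doses: single dose. Times: reaction 30 min RT, detection step 1 h RT. Measured by: LANCE TR-FRET. Evaluation: Fall in 671/618 emission ratio as inhibition.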
# IDH1 R132H inh: inhibitors of IDH1 R132H reductase, primary screen, biochemical, plate reader, single point | Isocitrate dehydrogenase [NADP] cytoplasmic (Homo sapiens), O75874 | diaphorase/resazurin fluorescence, 60 min | inhibition, % at 10 µM | 70,000 compounds, 0.18% hits; in the data active = inhibition above about 34%;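 note: 0% = DMSO and 100% = no enzyme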
# Pf Dd2 inh: P. falciparum Dd2 growth inhibitors, primary screen, SYBR Green fluorescence, single dose replicates | 72 h; active compounds read low | activity change, % at 10 µM | 94,000 compounds, 2.3% hits; in the data active = activity change below about -80%
# T cruzi growth: T. cruzi intracellular proliferation inhibitors, primary screen, cell-based, beta-gal Tulahuen parasites, NIH3T3 host, luminescence | T. cruzi beta-gal in NIH3T3, GalScreen luminescence, 90 h | 77,000 compounds, 5.9% hits | inhibition, % at 8.34 µM;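 active = mean inhibition above about 93%, with at least 55% of replicates each passing it, limit read from the data, passing the limit was not always enough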
# Active calls of the source: *; u = inconclusive; x = no result given.
SMILES,KDM4C inh,IDH1 R132H inh,Pf Dd2 inh,T cruzi growth
C[C@H]1CN([C@@H](C)CO)C(=O)c2cccc(NC(=O)Nc3ccc(F)cc3)c2O[C@@H]1CN(C)Cc1ccc(C(=O)Nc2ccccc2N)cc1,-0.5,-0.5,-83.2*,x
Cc1ccc(S(=O)(=O)N(C)C[C@@H]2OCCCC[C@H](C)Oc3ccc(NC(=O)Nc4ccc(F)cc4)cc3C(=O)N([C@H](C)CO)C[C@H]2C)cc1,x,-1.3,-81.7*,x
CSc1ccccc1NC(=O)C(C)n1nc(C)c([N+](=O)[O-])c1C (configuration not stated),x,0.2,x,x
COc1ccc(NC(=O)Nc2ccc3c(c2)C(=O)N([C@@H](C)CO)C[C@H](C)[C@H](CN(C)Cc2ccccc2)OCCCC[C@@H](C)O3)cc1,-0.8,x,-55.9,89.0
O=C(CSc1nccc(=O)[nH]1)Nc1cccc(C(F)(F)F)c1,x,-0.9,x,x
C[C@@H]1CCCCO[C@@H](CN(C)C(=O)Nc2cccc3ccccc23)[C@H](C)CN([C@@H](C)CO)C(=O)c2cc(NC(=O)Cc3ccccc3)ccc2O1,-5.1,2.2,-80.5*,94.8
C[C@@H]1CN([C@H](C)CO)C(=O)c2cc(N(C)C)ccc2O[C@@H](C)CCCCO[C@@H]1CN(C)C(=O)C1CCCCC1,2.0,-2.9,20.6,69.5
C[C@@H]1CN([C@H](C)CO)C(=O)c2c(c3ccccc3n2C)-c2ccccc2CO[C@H]1CN(C)S(=O)(=O)c1ccc(F)cc1,-3.0,0.3,-39.7,63.3
C[C@@H]1CN([C@@H](C)CO)C(=O)c2cc(NC(=O)c3ccccc3)ccc2O[C@@H](C)CCCCO[C@@H]1CN(C)S(=O)(=O)c1ccccc1,-0.8,x,-61.7,27.0
COC(=O)CCCCCCC(=O)N/N=C/c1cc(O)ccc1O,x,52.8*,x,x
C[C@@H]1CN([C@@H](C)CO)C(=O)c2cccc(NC(=O)CCCCCC(=O)Nc3ccccc3N)c2O[C@@H]1CN(C)C(=O)Nc1cccc2ccccc12,-0.5,x,-88.1*,x
C[C@H](CO)N1C[C@H](C)[C@@H](CN(C)C(=O)Nc2cccc3ccccc23)Oc2ccc(NC(=O)Nc3ccc4c(c3)OCO4)cc2CC1=O,-0.3,-0.2,-81.9*,-10.3
COC(=O)c1ccccc1NC(=O)CSc1nc(-c2cccs2)cc(C(F)(F)F)c1C#N,x,0.3,x,x
CO[C@H]1C=C[C@@](C)(O)/C=C/C(=O)O[C@H](C)[C@@H](C)CC/C=C\1C,x,0.2,x,x
COc1cccc(NC(=O)COc2ccccc2C(=O)Nc2c(C)cccc2C)c1,x,0.3,x,x
COc1ccc(S(=O)(=O)Nc2ccc3c(c2)C(=O)N([C@@H](C)CO)C[C@H](C)[C@H](CN(C)C(=O)Nc2cccc4ccccc24)OCCCC[C@@H](C)O3)cc1,-1.3,-1.9,-82.3*,x
COc1ccc(C(=O)O)cc1S(=O)(=O)NCc1ccccc1,x,-0.1,x,x
COc1ccc(NC(=C(C#N)C#N)C(F)(F)C(F)(F)F)cc1,x,0.9,x,x
C[C@@H]1CN([C@H](C)CO)C(=O)c2cccc(NC(=O)Nc3cccc4ccccc34)c2O[C@@H]1CN(C)C(=O)Nc1ccc2c(c1)OCO2,-0.3,x,-82.8*,79.5
COc1cccc(NC(=O)N(C)C[C@H]2Oc3cc(C#Cc4ccccc4)ccc3S(=O)(=O)N([C@@H](C)CO)C[C@H]2C)c1,0.4,0.1,u,120.1*
COc1ccc(CN2CC3(C2)CN(C(=O)CN(C)C)[C@H](CO)c2[nH]c4cc(OC)ccc4c23)cc1,-0.6,x,-88.4*,x
CCCNC(=O)N1CC2(CN(C(=O)C3CCC3)C2)c2c([nH]c3cc(OC)ccc23)[C@H]1CO,-0.4,x,-85.1*,x
C[C@@H]1CN([C@H](C)CO)C(=O)c2c(c3ccccc3n2C)-c2ccccc2CO[C@@H]1CN(C)Cc1cccc(F)c1,-1.6,x,-88.2*,x
COc1cc(S(=O)(=O)NCc2cccnc2)ccc1Br,x,0.1,x,x
O=C(O)CCCCCC(=O)N/N=C/c1cc(O)ccc1Br,x,5.0,x,x
SMILES,KDM4C inh,IDH1 R132H inh,Pf Dd2 inh,T cruzi growth
COc1cc2nc3occc3c(OC)c2cc1OCC(O)C(C)(C)O (configuration not stated),x,-0.1,x,x
COc1ccc2c3c(n(C)c2c1)[C@@H](CO)N(S(C)(=O)=O)CC31CCN(C(=O)CN(C)C)CC1,0.1,x,-88.6*,x
COc1ccccc1-c1cnc2c(c1)C(=O)N([C@H](C)CO)C[C@@H](C)[C@H](CN(C)Cc1cccc(F)c1)O2,0.7,-0.4,-30.7,-11.7
CCC(=O)NC[C@H]1[C@@H](c2ccc(C3=CCCC3)cc2)[C@@H](CO)N1C(C)=O,1.9,x,0.9,77.5
CCC(=O)N1CC2(C1)CN(Cc1cc(F)ccc1F)[C@H](CO)c1[nH]c3cc(OC)ccc3c12,-1.6,x,-90.0*,x
Cc1ccccc1S(=O)(=O)N1[C@@H](C#N)[C@@H](c2ccc(-c3ccc(F)cc3)cc2)[C@@H]1CO,-2.6,x,-13.2,106.8*
O=C(O)C(c1ccccc1)N1C(=O)/C(=C/c2ccncc2)SC1=S (configuration not stated),x,66.4*,x,x
Cc1ccc(S(=O)(=O)N(C)CC(=O)Nc2ncc(C(F)(F)F)cc2Cl)cc1,x,-0.7,x,x
Cc1ccc(S(=O)(=O)Nc2ccc3c(c2)C(=O)N([C@H](C)CO)C[C@H](C)[C@@H](CN(C)Cc2ccc4c(c2)OCO4)OCCCC[C@@H](C)O3)cc1,-0.9,x,-35.0,37.1
O=C(c1ccc(F)cc1)N1C[C@@H]2N[C@H](C1)C2c1ccc(/C=C/c2ccccc2)cc1 (some centres not stated),-0.8,x,-27.1,x
C[C@@H]1CN([C@@H](C)CO)C(=O)c2cccc(NC(=O)CCCCCC(=O)Nc3ccccc3N)c2O[C@@H]1CN(C)C(=O)Nc1ccc(C(F)(F)F)cc1,-2.0,x,-90.5*,x
O=C(C[C@@H]1C[C@H]2c3cc(NC(=O)NC4CCCCC4)ccc3O[C@H]2[C@@H](CO)O1)NCc1ccccn1,-2.0,0.1,12.3,x
C/C=C/c1ccc2c(c1)O[C@H](CN(C)Cc1ccccc1)[C@@H](C)CN([C@H](C)CO)S2(=O)=O,0.8,-3.0,-26.0,86.0
CO[C@H]1CN(C)C(=O)c2cc(NS(C)(=O)=O)ccc2OC[C@H](C)N(C(=O)CC2CC2)C[C@H]1C,13.7,44.5*,-30.8,22.9
C[C@@H]1CN([C@@H](C)CO)C(=O)CCCn2nncc2CO[C@@H]1CN(C)Cc1ccc(C(=O)Nc2ccccc2N)cc1,0.3,x,-0.1,82.5
C[C@H](CO)N1C[C@H](C)[C@H](CN(C)Cc2ccc(C(=O)Nc3ccccc3N)cc2)Oc2ccc(NC(=O)Nc3ccc(C(F)(F)F)cc3)cc2C1=O,-0.3,0.1,-80.3*,x
C[C@@H]1CN([C@@H](C)CO)C(=O)Cc2cc(NC(=O)Cc3ccccc3)ccc2O[C@H]1CN(C)Cc1ccc(C(F)(F)F)cc1,4.6,2.3,-29.2,93.7
CC(C)C(C(=O)O)N1C(=O)/C(=C/c2ccccc2)SC1=S (configuration not stated),x,0.8,x,x
Cc1cc(OCC(=O)Nc2ccccc2C(=O)NC2CCCCC2)cc(C)c1Cl,x,-0.1,x,x
